From ChEMBL document CHEMBL1131621, “Synthesis and activity of dipeptides, linked to targeting ligands, as specific NK cell enhancers” (1998)

Tests used:
[1] = In vitro Natural Killer cell activity (Activation of murine splenocyte NK cells by its ability to lyze YAC-1 target cells in chromium release assay) relative to interleukin 2; Range 0-20%; format: functional, Mus musculus
Method in brief: (§1)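 Spleens from female C57BL/6 (H-2b) mice, 6–8 weeks old, homogenized in RPMI 1640 with 10% FCS and 2 mM L-glutamine. Mononuclear cells isolated on a Lympholyte M gradient (800g, 20 min), washed in PBS, viability checked by trypan blue. 5×10^5 splenocytes with compound incubated 4 h with 5×10^3 51Cr-labelled YAC-1 cells; % specific lysis from released chromium. Compounds tested at 10^-4–10^-12 M. Peak activity scored relative to IL 2 (100%) in 20% bands. Actives run 2–5 times, inactives once.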

[2] = In vitro Natural Killer cell activity (Activation of murine splenocyte NK cells by its ability to lyze YAC-1 target cells in chromium release assay) relative to interleukin 2 at 10E-4 to 10E-12 M conc.; format: functional, Mus musculus; method in brief: as §1
[3] = In vitro Natural Killer cell activity (Activation of murine splenocyte NK cells by its ability to lyze YAC-1 target cells in chromium release assay) relative to interleukin 2 at 10E-4 to 10E-12 M conc; Range 81-100%; format: functional, Mus musculus; method in brief: as §1
[4] = In vitro Natural Killer cell activity (Activation of murine splenocyte NK cells by its ability to lyze YAC-1 target cells in chromium release assay) relative to interleukin 2 at 10E-4 to 10E-8 M conc; Range 21-40%; format: functional, Mus musculus; method in brief: as §1
[5] = In vitro Natural Killer cell activity (Activation of murine splenocyte NK cells by its ability to lyze YAC-1 target cells in chromium release assay) relative to interleukin 2 at 10E-4 to 10E-12 M conc; Range 41-60%; format: functional, Mus musculus; method in brief: as §1
[6] = organism: Mus musculus; experiment: Peak or the range of peak activity relative to positive IL 2 control; Range 10e-12-10e-4; format: functional; method in brief: as §1
[7] = In vitro Natural Killer cell activity (Activation of murine splenocyte NK cells by its ability to lyze YAC-1 target cells in chromium release assay) relative to interleukin 2 at 10E-8 to 10E-12 M conc; Range 41-60%; format: functional, Mus musculus; method in brief: as §1
[8] = In vitro Natural Killer cell activity (Activation of murine splenocyte NK cells by its ability to lyze YAC-1 target cells in chromium release assay) relative to interleukin 2 at 10E-4 to 10E-12 M conc; Range 61-80%; format: functional, Mus musculus; method in brief: as §1
[9] = organism: Mus musculus; experiment: Peak or the range of peak activity relative to positive IL 2 control; Range 10e-12-10e-5; format: functional; method in brief: as §1
[10] = In vitro Natural Killer cell activity (Activation of murine splenocyte NK cells by its ability to lyze YAC-1 target cells in chromium release assay) relative to interleukin 2 at 10E-4 to 10E-10 M conc; Range 41-60%; format: functional, Mus musculus; method in brief: as §1

CC1OC(OCCCCCCNC(=O)CC[C@H](NC(=O)[C@H](CCC(N)=O)NC(=O)[C@@H](C)N)C(=O)NCCCCCCOC2OC(C)C(O)C(O)C2O)C(O)C(O)C1O (some centres undefined)
Stimulation [1]: 0%

CC1OC(OCCCCCCNC(=O)[C@H](CCC(N)=O)NC(=O)CCN)C(O)C(O)C1O (some centres undefined)
Stimulation [1]: 0%

CC1OC(OCCCCCCNC(=O)[C@H](CCCN)NC(=O)[C@@H](C)N)C(O)C(O)C1O (some centres undefined)
Stimulation [2]: 0%

C[C@@H](N)C(=O)N[C@@H](CCC(N)=O)C(=O)NCCCCCCO[C@H]1O[C@H](CO)[C@H](O)[C@@H](O)[C@H]1O
Stimulation [3]: 0%

CC(=O)OCCCCCCNC(=O)[C@@H](CCC(N)=O)NC(=O)[C@H](C)N
Stimulation [1]: 0%

CC1OC(OCCCCCCCCCCCCNC(=O)[C@H](CCC(N)=O)NC(=O)[C@@H](C)N)C(O)C(O)C1O (some centres undefined)
Stimulation [4]: 21%

CN[C@H](C(=O)NCCCCCCOC1OC(C)C(O)C(O)C1O)c1ccc(C(=O)O)[nH]1 (some centres undefined)
Stimulation [2]: 0%

C[C@H](N)C(=O)N1CCC[C@H]1C(=O)NCCCCCCO
Stimulation [1]: 0%

CC1OC(OCCCCCCNC(=O)[C@H](CCC(=O)O)NC(=O)[C@@H](C)N)C(O)C(O)C1O (some centres undefined)
Stimulation [5]: 41% | Concentration [6]: 10 pM

C[C@@H](N)C(=O)N[C@@H](CCC(N)=O)C(=O)NCCCCCC(=O)O
Stimulation [2]: 0%

CC1OC(SCCCCCCNC(=O)[C@H](CCC(N)=O)NC(=O)[C@@H](C)N)C(O)C(O)C1O (some centres undefined)
Stimulation [7]: 41%

CC1OC(OCCCCCCNC(=O)[C@@H]2CCCN2C(=O)[C@H](C)N)C(O)C(O)C1O (some centres undefined)
Stimulation [2]: 0%

C[C@H](N)C(=O)N[C@@H](CCC(N)=O)C(=O)NCCCCCCO
Stimulation [5]: 41%

CC1OC(OCCc2ccc(NC(=O)[C@H](CCC(N)=O)NC(=O)[C@@H](C)N)cc2)C(O)C(O)C1O (some centres undefined)
Stimulation [2]: 0%

O=C1CC[C@@H](C(=O)NCCCCCCO)N1
Stimulation [8]: 61% | Concentration [9]: 10 pM

CC1OC(OCCCCCCNC(=O)[C@H](CCC(N)=O)NC(=O)[C@H](C)N)C(O)C(O)C1O (some centres undefined)
Stimulation [8]: 61% | Concentration [6]: 10 pM | Concentration [9]: 10 pM

C[C@@H](N)C(=O)N[C@@H](CCC(N)=O)C(=O)NCCCCCCCCCCCCO
Stimulation [10]: 41%

CC[C@@H](C)[C@H](N)C(=O)N1CCC[C@H]1C(=O)NCCCCCCOC1OC(C)C(O)C(O)C1O (some centres undefined)
Stimulation [2]: 0%

C[C@@H](N)C(=O)N[C@H]1CCC(=O)NC1=O
Stimulation [2]: 0%

CC1OC(OCCCCCCNC(=O)[C@@H](CCC(N)=O)NC(=O)[C@H](C)N)C(O)C(O)C1O (some centres undefined)
Stimulation [2]: 0%
